The source of these data is ChEMBL document CHEMBL5032510, “Identification of Novel Fused Heteroaromatics-Based MALT1 Inhibitors by High-Throughput Screening to Treat B Cell Lymphoma” (J Med Chem, 2021).

Series [1] concerns TMD8. The experiment in a line: Induction of apoptosis in human TMD8 cells assessed as viable cells at 10 uM measured after 24 hrs by Annexin V-FITC/ Propidium iodide staining based flow cytometry (reference value: 90.8%). It counts as functional. Particulars: read-out: Activity. (Flow cytometry measures light scatter and fluorescence of single cells or particles in a stream.)

Series [2] in a line: Clearance in CD-1 mouse at 1 mg/kg, iv by LC-MS/MS analysis. It counts as ADME, organism-based. Particulars: in vivo. The method in brief:
(§1)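 Compound formulated in 5% DMSO + 5% Tween-80 in 90% saline and given to male ICR (CD-1) mice (n = 9) at 10 mg/kg po, 1 mg/kg ip or 1 mg/kg iv. Blood was drawn via the jugular vein at set time points and held on ice. Plasma was separated by centrifugation and stored at −80 °C before PK parameters were derived.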

The nature of series [3]: Tmax in CD-1 mouse at 10 mg/kg, po by LC-MS/MS analysis. It counts as ADME, organism-based. Conditions: in vivo. In outline:
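Male ICR (CD-1) mice (n = 9). Compound formulated in 5% DMSO + 5% Tween-80 in 90% saline and dosed 10 mg/kg po, 1 mg/kg ip or 1 mg/kg iv. Blood drawn from the jugular vein at set time points and held on ice. Plasma separated by centrifugation and stored at −80 °C before parameter derivation.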

Series [4] is described as follows: Induction of apoptosis in human HBL1 cells assessed as dead cells at 5 uM measured after 24 hrs by Annexin V-FITC/ Propidium iodide staining based flow cytometry (reference value: 2.32%). It counts as functional.
Series [5] in a line: AUC (0 to t) in CD-1 mouse at 10 mg/kg, po by LC-MS/MS analysis. It counts as ADME, organism-based. The arrangement: dose 10 mg/kg. Conditions: in vivo. In outline:
as §1

For series [6], the system named is TMD8. As to the kind of experiment: Antiproliferative activity against human TMD8 cells assessed as inhibition of cell growth incubated for 72 hrs by Celltiter-Glo luminescent assay. It counts as functional. The method in brief:
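Exponentially growing cells were seeded at 1 × 10⁴ per 100 μL. HBL-1 and TMD8 were kept in RPMI with 10% FBS, 2 mM glutamine and 10 mM HEPES; OCI-LY1 in Iscove's medium with 20% FBS; all at 37 °C and 5% CO2. Cells were exposed to DMSO or 2-fold serial dilutions from 100 μM for 72 h, in triplicate on one plate. CellTiter-Glo luminescence was read after 1 h. Growth inhibition was calculated against control, accounting for initial cell number, and GI50 was fitted.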
For orientation: In ATP-based viability assays light output follows the ATP content of the culture.

Series [7] has as its target T1, Mucosa-associated lymphoid tissue lymphoma translocation protein 1 (Homo sapiens) (UniProt Q9UDY8).
T1 sequence (whole entry): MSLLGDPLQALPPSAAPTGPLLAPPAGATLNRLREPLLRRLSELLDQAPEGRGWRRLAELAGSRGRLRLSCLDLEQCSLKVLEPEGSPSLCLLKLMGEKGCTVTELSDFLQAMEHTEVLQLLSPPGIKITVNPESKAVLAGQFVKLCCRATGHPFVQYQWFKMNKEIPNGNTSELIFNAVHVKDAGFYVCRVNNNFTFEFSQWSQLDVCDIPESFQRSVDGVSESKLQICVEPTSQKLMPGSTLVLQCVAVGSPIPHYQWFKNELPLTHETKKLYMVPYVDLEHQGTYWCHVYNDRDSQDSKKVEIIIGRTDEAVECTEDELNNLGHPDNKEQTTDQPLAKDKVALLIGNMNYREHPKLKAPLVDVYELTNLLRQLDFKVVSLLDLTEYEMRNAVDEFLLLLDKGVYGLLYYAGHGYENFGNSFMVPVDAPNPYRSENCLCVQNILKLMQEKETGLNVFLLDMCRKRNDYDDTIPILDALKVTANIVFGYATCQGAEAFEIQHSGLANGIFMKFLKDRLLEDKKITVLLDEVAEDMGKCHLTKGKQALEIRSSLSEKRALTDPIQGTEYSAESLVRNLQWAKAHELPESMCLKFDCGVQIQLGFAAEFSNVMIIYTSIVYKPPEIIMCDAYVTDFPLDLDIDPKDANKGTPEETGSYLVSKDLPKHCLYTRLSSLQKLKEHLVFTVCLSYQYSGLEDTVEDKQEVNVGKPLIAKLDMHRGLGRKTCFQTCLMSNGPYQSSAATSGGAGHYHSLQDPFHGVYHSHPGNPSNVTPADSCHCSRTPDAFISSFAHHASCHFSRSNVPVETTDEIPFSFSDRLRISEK
As to the kind of experiment: Inhibition of MALT1 in human TMD8 cells assessed as decrease in RelB substrate cleavage at 8 uM preincubated for 30 mins followed by proteosome inhibitor MG-132 addition and measured after 2 hrs by Western blot analysis. Conditions: time 2.5 hrs. It counts as cell-based. The method in brief:
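Cells were grown in RPMI with 10% FBS, 2 mM glutamine and 10 mM HEPES at 37 °C, 5% CO₂. Pretreated 30 min with compound (4 and 8 μM), then 10 μM MG-132 for 2 h. 20−75 μg total protein run on SDS-PAGE, blotted to PVDF, probed for RelB, detected by HRP chemiluminescence. β-actin was the loading control.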

The subject of series [8] is TMD8. As to the kind of experiment: Induction of apoptosis in human TMD8 cells assessed as increase in cleaved PARP level measured after 12 hrs by Western blot analysis. It counts as functional, cell-based. In outline:
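HBL1, TMD8 or OCI-LY1 cells were exposed to DMSO or compound for 12 h. Cleaved PARP and caspase-3 were probed by western blot with HRP-conjugated secondary antibodies and chemiluminescent detection. Each lane held 20−75 μg total protein.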
A general note: In western blotting, separated proteins are transferred to a membrane and probed.

The source made the active and inactive calls. No cut-off for these calls is given here.

In the case of `COc1ccc(OC)c(NC(=O)c2sc(=S)n(-c3ccc(C(F)(F)F)cc3)c2NC(=O)CCl)c1`, the viability at 10 µM with TMD8 [1] amounted to 3.65%. Besides, in series [2], the clearance turned out to be 14.1 mL/min/kg. The Tmax in series [3] was determined as 3 h. Besides, the Activity in series [4] is 1.8%; with TMD8 [8], “Dose-Dependent Effect”. In addition, the AUC(0-t) in series [5] stood at 11200 ng·h/mL. The concentration for 50% growth inhibition (GI50) in the series on TMD8 [6] worked out at 400 nM. For the same compound, the inhibition result in series [7] was “Active”.

Broadly, the clearance is the rate of elimination divided by the concentration. A low value points to inefficient removal. By Tmax is commonly meant the time from dosing to the highest level. One may read the AUC(0-t) as exposure summed from dosing to a finite time, without extrapolation to infinity. Low readings indicate less exposure, high ones more exposure. What is called GI50 is the concentration that inhibits growth by half.
